Measured values as given in ChEMBL document CHEMBL2375261, “Glycyrrhetinic acid and its analogs: a new class of antifilarial agents” (Bioorg Med Chem Lett, 2013).
In brackets after ≈: the same amount, converted by molar mass. Activity calls are given as the source filed them. The rule behind the calls is not given here.

Assays:
Brugia malayi [1] = test: Antifilarial activity against microfilariae Brugia malayi assessed as inhibition of motility after 24 hrs by microscopic analysis; assay type: functional, organism-based; conditions: for IC50: Brugia malayi, 24 h
Method in brief: (§1)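 In vitro, female adult worms and microfilariae of Brugia malayi were scored for motility. LC100 is the concentration giving 100% motility inhibition, which is taken as parasite death. IC50 is the concentration giving 50% motility inhibition. Adult worms were also run in a parallel MTT reduction assay, reported as mean % inhibition.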

Brugia malayi [2] = test: Antifilarial activity against female adult Brugia malayi assessed as inhibition of motility after 24 hrs by microscopic analysis; assay type: functional, organism-based; conditions: for IC50: Brugia malayi, 24 h; method in brief: as §1
Brugia malayi [3] = test: Antifilarial activity against female adult Brugia malayi assessed as inhibition of MTT reduction at LC100 concentration after 24 hrs; assay type: functional
[4] = Cytotoxicity against african green monkey Vero cells; assay type: cell-based; conditions: chlorocebus sabaeus
[5] = Selectivity index, ratio of CC50 for african green monkey Vero cells to IC50 for microfilariae Brugia malayi; assay type: functional
Method in brief: (§2)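 Selectivity index was calculated as CC50 (concentration killing 50% of cells) divided by the motility IC50 (concentration giving 50% motility inhibition). This was done separately for female adult worms and for microfilariae of B. malayi.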

Brugia malayi [6] = test: Ratio of diethylcarbamazine citrate IC50 to compound IC50 for female adult Brugia malayi; assay type: functional
Brugia malayi [7] = test: Antifilarial activity against adult Brugia malayi infected in jirds assessed as decrease in microfilarial activity isolated from host peritoneal cavity at 100 mg/kg, sc qd for 5 days measured after 7 to 8 days; assay type: functional, organism-based; design: dose 100 mg/kg
Method in brief: (§3)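 Jirds (Meriones unguiculatus) infected with B. malayi were dosed s.c. once daily for 5 days, at 100 mg/kg or, for the reference drug, 25 mg/kg; vehicle-treated animals served as controls (4–6 animals per group). Microfilariae in the peritoneal cavity were assessed on days 7/8 after treatment began. Recovered adult worms were counted as % inhibition over untreated control, with % sterile females scored. Data are mean ± SD, compared by Student's t test.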

Brugia malayi [8] = test: Antifilarial activity against adult Brugia malayi infected in jirds assessed as sterile female worms recovered from host at 100 mg/kg, sc qd for 5 days measured after 56 days relative to control; assay type: functional; conditions: route subcutaneous; method in brief: as §3
[9] = Selectivity index, ratio of CC50 for african green monkey Vero cells to IC50 for female adult Brugia malayi; assay type: functional; method in brief: as §2
Brugia malayi [10] = test: Ratio of diethylcarbamazine citrate LC100 to compound LC100 for female adult Brugia malayi; assay type: functional
Brugia malayi [11] = test: Antifilarial activity against adult Brugia malayi infected in jirds assessed as reduction in worms recovered from host at 100 mg/kg, sc qd for 5 days measured after 56 days relative to control; assay type: functional; method in brief: as §3
Brugia malayi [12] = test: Ratio of diethylcarbamazine citrate IC50 to compound IC50 for microfilariae Brugia malayi; assay type: functional
Meriones unguiculatus = test: Toxicity against jird infected with adult Brugia malayi assessed as behavioural change at 100 mg/kg, sc qd for 5 days measured up to 56 days; assay type: organism-based; design: dose 100 mg/kg, route subcutaneous; conditions: gerbil, in vivo
Brugia malayi [13] = test: Antifilarial activity adult against Brugia malayi infected in jirds assessed as sterile female worms recovered from host at 25 mg/kg, sc qd for 5 days measured after 56 days relative to control; assay type: functional; conditions: route subcutaneous; method in brief: as §3
Brugia malayi [14] = test: Antifilarial activity against adult Brugia malayi infected in jirds assessed as reduction in worms recovered from host at 25 mg/kg, sc qd for 5 days measured after 56 days relative to control; assay type: functional, organism-based; design: dose 25 mg/kg; method in brief: as §3
Brugia malayi [15] = test: Antifilarial activity against adult Brugia malayi infected in jirds assessed as decrease in microfilarial activity isolated from host peritoneal cavity at 25 mg/kg, sc qd for 5 days measured after 7 to 8 days; assay type: functional, organism-based; design: dose 25 mg/kg; method in brief: as §3

| SMILES | LC100 (Brugia malayi [1]) | IC50 (Brugia malayi [1]) | LC100 (Brugia malayi [2]) | inhibition (INH) (Brugia malayi [3]) | CC50 [4] | Ratio CC50/IC50 [5] | Ratio IC50 (Brugia malayi [6]) | IC50 (Brugia malayi [2]) | Activity (Brugia malayi [7]) | Activity (Brugia malayi [8]) | Ratio CC50/IC50 [9] | Ratio (Brugia malayi [10]) | Activity (Brugia malayi [11]) | Activity (Brugia malayi [11]; route subcutaneous) | Ratio IC50 (Brugia malayi [12]) | Activity (Meriones unguiculatus) | Activity (Brugia malayi [13]) | Activity (Brugia malayi [14]) | Activity (Brugia malayi [15]) |
| --- | --- | --- | --- | --- | --- | --- | --- | --- | --- | --- | --- | --- | --- | --- | --- | --- | --- | --- | --- |
| CC1(C)[C@@H](O)CC[C@]2(C)[C@H]3C(=O)C=C4[C@@H]5C[C@@](C)(C(=O)O)CC[C@]5(C)CC[C@@]4(C)[C@]3(C)CC[C@@H]12 [ENOXOLONE] | 12.5 µM | 1.2 µM | >100 µM | 21.71% | – | – | – | – | – | – | – | – | – | – | – | – | – | – | – |
| COC(=O)[C@@]1(C)CC[C@]2(C)CC[C@]3(C)C(=CC(=O)[C@@H]4[C@@]5(C)CC[C@H](OC(C)=O)C(C)(C)[C@@H]5CC[C@]43C)[C@@H]2C1 | 25 µM | 2.21 µM | >100 µM | 7.47% | 7.92 µg/mL (≈ 15 µM) | 3.58 | – | – | – | – | – | – | – | – | – | – | – | – | – |
| CC(=O)O[C@H]1CC[C@]2(C)[C@H]3C(=O)C=C4[C@@H]5C[C@@](C)(C(=O)O)CC[C@]5(C)CC[C@@]4(C)[C@]3(C)CC[C@H]2C1(C)C [ACETOXOLONE] | >100 µM | – | >100 µM | 9.45% | – | – | – | – | – | – | – | – | – | – | – | – | – | – | – |
| CCCCCCCCCCCC(=O)O[C@H]1CC[C@]2(C)[C@H]3C(=O)C=C4[C@@H]5C[C@@](C)(C(=O)O)CC[C@]5(C)CC[C@@]4(C)[C@]3(C)CC[C@H]2C1(C)C | >100 µM | – | >100 µM | 10.69% | – | – | – | – | – | – | – | – | – | – | – | – | – | – | – |
| CCCCCCCCNC(=O)[C@@]1(C)CC[C@]2(C)CC[C@]3(C)C(=CC(=O)[C@@H]4[C@@]5(C)CC[C@H](OC(C)=O)C(C)(C)[C@@H]5CC[C@]43C)[C@@H]2C1 | 100 µM | 42 µM | 100 µM | 52.15% | 106 µg/mL (≈ 170 µM) | 2.53 | 16 | 17.7 µM | inactive | 5% | 6.01 | 8 | inactive | – | – | – | – | – | – |
| CC(=O)O[C@H]1CC[C@]2(C)[C@H]3C(=O)C=C4[C@@H]5C[C@@](C)(C(=O)NCc6ccccc6)CC[C@]5(C)CC[C@@]4(C)[C@]3(C)CC[C@H]2C1(C)C | 50 µM | 2.21 µM | 25 µM | 48.79% | 584 µg/mL (≈ 970 µM) | 264.06 | – | 8.84 µM | inactive | 11% | 66.02 | 32 | – | 54.21% | 160 | Non-toxic | – | – | – |
| CCOC(=O)[C@@]1(C)CC[C@]2(C)CC[C@]3(C)C(=CC(=O)[C@@H]4[C@@]5(C)CC[C@H](OC(C)=O)C(C)(C)[C@@H]5CC[C@]43C)[C@@H]2C1 | 50 µM | 8.84 µM | >100 µM | 28.78% | 10.3 µg/mL (≈ 19 µM) | 1.16 | – | – | – | – | – | – | – | – | – | – | – | – | – |
| CCN(CC)C(=O)N1CCN(C)CC1.O=C(O)CC(O)(CC(=O)O)C(=O)O [DIETHYLCARBAMAZINE CITRATE] | 500 µM | 354 µM | 800 µM | 64% | 9100 µg/mL | 25.7 | – | 289 µM | – | – | 31.5 | – | – | – | – | – | 11% | inactive | inactive |
